ChEMBL document CHEMBL3860049, “Virtual Screening and X-ray Crystallography Identify Non-Substrate Analog Inhibitors of Flavin-Dependent Thymidylate Synthase” (J Med Chem, 2016)

System: Mycobacterium tuberculosis
Assay: Inhibition of Mycobacterium tuberculosis ThyX at 100 uM preincubated with enzyme followed by [5-3H]dUMP substrate addition measured after 30 mins in presence of 5,10-methylenetetrahydrofolate,NADPH and FAD by liquid scintillation counting
How it was run: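 Recombinant Mtb ThyX (purified per an earlier protocol) tested at 100 µM per compound. Tritium release assay: formation of tritiated water from loss of 3H at the 5-carbon of the dUMP pyrimidine ring, with dUMP as competing substrate. Read-out is percent inhibition. 5-FdUMP served as reference compound.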

| SMILES | inhibition |
| --- | --- |
| C[C@@H](Sc1n[nH]c(=O)[nH]c1=O)C(=O)O | 6.1% |
| O=c1[nH]c(=O)n([C@H]2C[C@H](O)[C@@H](COP(=O)(O)O)O2)cc1F | 97.3% |
| COc1ccc2[nH]c3c(O)nncc3c2c1 | 7% |
| O=c1[nH][nH]c(=O)c2[nH]cnc12 | 7.1% |
| O=c1[nH][nH]c(=O)c2nccnc12 | 5.3% |
| CSc1n[nH]c(=O)c2[nH]cnc12 | 10% |
| CC[C@H](Sc1n[nH]c(=O)[nH]c1=O)C(=O)O | 5.7% |
| O=c1[nH]nc(Cl)c2nc[nH]c12 | 29% |
| O=c1[nH][nH]c(=O)c2nc3ccccc3nc12 | 10% |
| CCCC(=O)C1C(=O)NC(=O)NC1=O | 11% |
| Cc1nnc(Cl)c2ncn(C)c12 | 14% |
| O=c1[nH]nc(-c2ccccc2)c2nc[nH]c12 | 15% |
